Bioassay records from PubChem.
KCNQ1 inh – inhibitors of human KCNQ1 channel, primary screen, cell-based, thallium flux, high-throughput; Potassium voltage-gated channel subfamily KQT member 1 (Homo sapiens), P51787; CHO-K1 KCNQ1, FluxOR thallium flux fluorescence; active compounds read high; B-score at 10 µM; actives 1.3% (n = 310,000);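 active = compounds whose thallium flux B-score, printed positive for inhibition, exceeds three library SD while starting fluorescence stays within three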;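 also: channel opened by potassium depolarization with thallium stimulus after 20 min compound exposure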
KCNK3 block – human KCNK3 channel inhibitors, primary screen, CHO cells, FluxOR thallium flux, B-score; actives 0.84% (n = 340,000); AID 602410, 2012; FluxOR fluorescence; active compounds read low; B-score at 10 µM;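 active = B-score under library mean minus 4 SD, starting fluorescence ratio at most library mean plus 5 SD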;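 also: more negative B-score means stronger inhibition of thallium flux through KCNK3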
KCNK9 inh – KCNK9 potassium channel inhibitors, primary screen, HEK293 cells, thallium flux; Potassium channel subfamily K member 9 (Homo sapiens), Q9NPC2; FluxOR thallium flux fluorescence; active compounds read low; B-score at 10 µM; actives 1.2% (n = 310,000); AID 488922, 2010;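 active = ratio B-score over 3 SD below the library mean, with starting fluorescence within 5 SD of its mean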;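 also: negative B-score means less thallium flux so channel inhibition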
hERG protect – hERG rescue from dofetilide block, primary screen, cell-based, CHO-hERG, FluxOR thallium flux, dofetilide IC70 | Voltage-gated inwardly rectifying potassium channel KCNH2 (Homo sapiens), Q12809 | dofetilide IC70 present | activation (rescue from dofetilide block), less the hit threshold, % at 10 µM | actives 0.51% (n = 310,000) | AID 1511, 2009;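 active = activation above the mean of controls blocked by dofetilide plus 5 SD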;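 also: thallium influx through hERG after potassium depolarization seen as dye fluorescence rise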
KCNQ1 pot – potentiators or activators of KCNQ1 channel, primary screen, cell-based, thallium flux, high-throughput; Potassium voltage-gated channel subfamily KQT member 1 (Homo sapiens), P51787; CHO-K1 KCNQ1, thallium flux FluxOR fluorescence; active compounds read high; B-score at 10 µM; actives 0.35% (n = 310,000); AID 2648, 2010;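 active = fluorescence ratio B-score, a plate-corrected score, at least three library SD, with initial intensity B-score within 5 SD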
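Medium – assay buffer, equal DMSO in all wells · Material – CHO-K1 cell line with stable KCNQ1 potassium channel expression · Signal – kinetic FluxOR thallium fluorescence, 10-s 1-Hz baseline, 110-s post-stimulus read · Compound – single concentration per compound, DMSO matched to controls · Schedule – 37 °C overnight plating, 90-min dark dye load, 20-min compound pretreatment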
Kir21 block – inhibitors of mouse Kir2.1 inward-rectifier potassium channel. B-score at 10 µM. HEK293-Kir2.1, FluxOR thallium flux fluorescence; active compounds read low. Inward rectifier potassium channel 2 (Mus musculus), P35561. AID 1672, 2009. actives 0.85% (n = 310,000);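 active = fluorescence ratio B-score at or below minus 3 SD of library scores, with starting-brightness B-score within 2 SD, cut at about -4.2 in these data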;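 also: channel flux triggered by added potassium and thallium sulfate stimulus; B-score of peak minus minimum fluorescence over baseline after thallium stimulus; more negative B-score means stronger Kir2.1 block with less thallium influx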
Numbers stand for hits. Compounds with a hit are over-represented: about 3.7% of the library has one in this group of screens.

What do the screens show for `COc1ccc(OC)c(/C=N\NC(=O)c2cc3c(ccc4ccccc43)o2)c1`?
KCNQ1 inh: inactive; KCNK3 block: inactive; KCNK9 inh: inactive; hERG protect: inactive; KCNQ1 pot: inactive; Kir21 block: inactive

Results for COc1ccccc1OCCSc1nc2ccccc2n1CCO ?
KCNQ1 inh: inactive; KCNK3 block: inactive; KCNK9 inh: inactive; hERG protect: inactive; KCNQ1 pot: inactive; Kir21 block: -4.26

What do the screens show for `O=C(NC(=S)Nc1ccccc1N1CCCC1)c1ccco1`?
KCNQ1 inh: inactive; KCNK3 block: inactive; KCNK9 inh: inactive; hERG protect: inactive; KCNQ1 pot: 12; Kir21 block: inactive

Results for O=[N+]([O-])c1ccc(N/N=C/c2sc(N3CCOCC3)nc2-c2ccccc2)c(S(=O)(=O)Nc2ccc(Cl)cc2)c1 ?
KCNQ1 inh: 11; KCNK3 block: inactive; KCNK9 inh: inactive; hERG protect: inactive; KCNQ1 pot: inactive; Kir21 block: inactive

How did C=CCn1c(SCC(=O)NC(C)(C)C)nnc1-c1ccccc1O do in these assays?
KCNQ1 inh: inactive; KCNK3 block: inactive; KCNK9 inh: inactive; hERG protect: inactive; KCNQ1 pot: inactive; Kir21 block: inactive

What do the screens show for `COc1ccc(NC(=O)c2ccc(COCC(F)(F)C(F)F)cc2)cc1`?
KCNQ1 inh: inactive; KCNK3 block: inactive; KCNK9 inh: inactive; hERG protect: 13; KCNQ1 pot: inactive; Kir21 block: inactive

Results for Cc1ccc(CN(C)CC(=O)NC(C)c2ccccc2)cc1 (stereo unspecified) ?
KCNQ1 inh: inactive; KCNK3 block: inactive; KCNK9 inh: inactive; hERG protect: inactive; KCNQ1 pot: inactive; Kir21 block: -4.3

How did O=C1CSC(c2cccc([N+](=O)[O-])c2)N1c1c(F)cccc1F (stereo unspecified) do in these assays?
KCNQ1 inh: inactive; KCNK3 block: inactive; KCNK9 inh: inactive; hERG protect: inactive; KCNQ1 pot: inactive; Kir21 block: inactive

How did COC(=O)c1ccc(COc2ccccc2/C=C(\C#N)C(=O)Nc2ccc(C)cc2C)cc1 do in these assays?
KCNQ1 inh: inactive; KCNK3 block: inactive; KCNK9 inh: -7.1; hERG protect: inactive; KCNQ1 pot: inactive; Kir21 block: inactive

Results for Cn1nc(OC(=O)Nc2ccc(Cl)cc2)cc1C(F)(F)F ?
KCNQ1 inh: 8; KCNK9 inh: inactive; hERG protect: inactive; KCNQ1 pot: inactive; Kir21 block: inactive

What do the screens show for `Nc1nc(O)c(N=Nc2ccc(S(N)(=O)=O)cc2)c(=O)[nH]1`?
KCNQ1 inh: inactive; KCNK9 inh: inactive; hERG protect: 4.8; KCNQ1 pot: inactive; Kir21 block: inactive

How did Cc1cc(C)c(C#N)c(SCC2COc3ccccc3O2)n1 (stereo unspecified) do in these assays?
KCNQ1 inh: inactive; KCNK3 block: inactive; KCNK9 inh: inactive; hERG protect: inactive; KCNQ1 pot: inactive; Kir21 block: inactive

How did Nc1[nH]n2c(=O)c3c(nc2c1N=Nc1ccccc1)CCCC3 do in these assays?
KCNQ1 inh: inactive; KCNK3 block: inactive; KCNK9 inh: inactive; hERG protect: inactive; KCNQ1 pot: inactive; Kir21 block: inactive

Results for Cc1cccc(-c2cc3nc4c(c(N5CCOCC5)n3n2)CCCC4)c1 ?
KCNQ1 inh: inactive; KCNK3 block: inactive; KCNK9 inh: inactive; hERG protect: inactive; KCNQ1 pot: inactive; Kir21 block: inactive

Results for CC(=O)Nc1cccc(NC(=O)CSc2nc3c(=O)n(C)c(=O)n(C)c3n2C)c1 ?
KCNQ1 inh: inactive; KCNK3 block: inactive; KCNK9 inh: inactive; hERG protect: inactive; KCNQ1 pot: inactive; Kir21 block: inactive

What do the screens show for `CCn1c(SCC(=O)NC(C)c2ccccc2)nc2ccccc21` (stereo unspecified)?
KCNQ1 inh: inactive; KCNK3 block: inactive; KCNK9 inh: inactive; hERG protect: inactive; KCNQ1 pot: inactive; Kir21 block: inactive

How did Cc1ccc(C(=O)N2[C@@H]3CN(C)C(=O)[C@@]2(Cc2ccccc2)[C@H]2C(=O)N(C)C(=O)[C@@H]32)cc1 do in these assays?
KCNK3 block: inactive

What do the screens show for `Cc1ccc([N+](=O)[O-])cc1N=Nc1c(-c2ccc([N+](=O)[O-])cc2)[nH]n(C(N)=S)c1=O`?
KCNQ1 inh: 7; KCNK3 block: inactive; KCNK9 inh: inactive; hERG protect: inactive; KCNQ1 pot: inactive; Kir21 block: inactive

How did O=c1c2ccccc2nc(/C=C/c2ccccc2)n1CCCO do in these assays?
KCNQ1 inh: inactive; KCNK3 block: inactive; KCNK9 inh: inactive; hERG protect: inactive; KCNQ1 pot: inactive; Kir21 block: inactive

How did CC(=O)NCCNc1ccc([N+](=O)[O-])cc1C#N do in these assays?
KCNQ1 inh: inactive; KCNK3 block: inactive; KCNK9 inh: inactive; hERG protect: 5.8; KCNQ1 pot: inactive; Kir21 block: inactive

What do the screens show for `COc1ccc(NS(=O)(=O)N2CCCCC2)cc1`?
KCNK3 block: inactive

Results for CN(C)c1ccc(/C=C/c2nc3ccccc3c(=O)n2CCO)cc1 ?
KCNQ1 inh: 6; KCNK3 block: inactive; KCNK9 inh: inactive; hERG protect: inactive; KCNQ1 pot: inactive; Kir21 block: inactive

What do the screens show for `N#Cc1c(Nc2ccccc2)sc(C(=O)c2ccc(F)cc2)c1N`?
KCNQ1 inh: inactive; KCNK3 block: inactive; KCNK9 inh: inactive; hERG protect: inactive; KCNQ1 pot: inactive; Kir21 block: inactive

What do the screens show for `COc1ccc(C(=O)NNC(=O)C(=O)Nc2cccc3ccccc23)cc1`?
KCNQ1 inh: inactive; KCNK3 block: inactive; KCNK9 inh: inactive; hERG protect: 31; KCNQ1 pot: 34; Kir21 block: inactive

What do the screens show for `COc1cccc(C(=O)NNC(=O)C(=O)Nc2cccc(Cl)c2C)c1`?
KCNQ1 inh: inactive; KCNK3 block: inactive; KCNK9 inh: inactive; hERG protect: 23; KCNQ1 pot: 36; Kir21 block: inactive

How did O=C(Cc1cccc(NC(=O)C2CCCN(C(=O)CCc3ccccc3)C2)c1)Nc1cccc(C(=O)N2CCCC2)c1 (stereo unspecified) do in these assays?
KCNK3 block: inactive

How did Cc1c(Cl)c([N+](=O)[O-])nn1CC(=O)NCc1cccs1 do in these assays?
KCNQ1 inh: inactive; KCNK3 block: inactive; KCNK9 inh: inactive; hERG protect: 4.8; KCNQ1 pot: inactive; Kir21 block: inactive

How did CCOC(=O)c1sc(NC(=O)c2c(C)nn(Cc3ccccc3)c2C)cc1C do in these assays?
KCNK3 block: -11.2
